Reference: ChEMBL document CHEMBL4513216, “Probing the Open Global Health Chemical Diversity Library for Multistage-Active Starting Points for Next-Generation Antimalarials” (ACS Infect Dis, 2020)

Test: Toxicity liver stage against HepG2, at 10uM
Assay type: cell-based
Parameters: test concentration 10 uM, cell line HepG2-A16-CD81EGFP
Conditions: human, HepG2-A16-CD81EGFP cells; read-out: INHIBITION
Procedure, shortened: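 Uninfected HepG2-A16-CD81EGFP cells, 3 × 10^3 per well, 1536-well, plated on prespotted compound at 10 μM final, parasite-free screening media added to match infected plates; puromycin 10 μM positive, DMSO 0.5% negative; run in parallel with 48 h PbLuc assay at 37 °C, 5% CO2; viability by CellTiter-Glo luminescence, normalized to controls.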

Structure (SMILES) | cytotoxicity at 10 µM [%]
Cc1ccc2[nH]c([C@H]3CCN(CC4CCCCC4)C3)nc2c1 | -3.45
Cc1n[nH]c(C)c1CC(=O)NCCc1ccccc1 | 13.7
CC(=O)N1CC[C@@]2(O)CCCC[C@H]2[C@@H]1c1ccc2c(c1)OCO2 | 15.4
COc1ccc2nnc(CCCC(=O)NCCc3ccccn3)n2n1 | -9.49
O=C(CCc1ccccc1)NCC1CCN(Cc2cccs2)CC1 | -2.68
COc1ccc(C(=O)NCC(c2cccn2C)N2CCCC2)cc1OC (centres undefined) | 6.86
COCCN1C(=O)CC[C@@H]2[C@H]1CCN2C(=O)C1CCOCC1 | 9.67
Cc1nc(-c2cc(C(=O)N3CCN(C)CC3)c3ccccn23)cn1C | 8.73
Cc1ccc(N2CCO[C@@H]3CN(Cc4cccc(C)n4)CC[C@@H]3C2)nn1 | 7.67
CC1c2ncc(Cn3cncn3)n2CCN1C(=O)c1ccsc1 (centres undefined) | -0.551
O=C(c1ccccc1)N1CCC2(CC1)CC(Oc1ccccc1)CO2 (centres undefined) | 16.6
Cc1ncsc1CN1C[C@H](C(=O)NC2CCCC2)[C@@H]2CCO[C@@H]2C1 | 8.04
CCc1ccc(NC(=O)C2OC(c3cccs3)=NN2C(C)=O)cc1 (centres undefined) | 4.64
CCn1nc(C)c2ncnc(N(C)Cc3ccco3)c21 | 8.88
O=C1N[C@H]2OCCC[C@H]2[C@H](c2ccccc2)N1 | -0.675
O=C(c1cnc(C2CC2)nc1)N1CCCC(c2nccs2)C1 (centres undefined) | 4.53
CNc1cncc(C2CCCN2c2cc(C)ncn2)n1 (centres undefined) | -23.3
Cc1nnsc1C(=O)N1CCCC(n2nnc3cc(F)ccc32)C1 (centres undefined) | 3.49
CNC(=O)Cc1ccc(NC(=O)NCc2nc(C)sc2C)cc1 | -4.36
Cc1cc(N(C)C)nc(N2CCn3c(nnc3C(C)C)C2)n1 | 19
CN(C)C(=O)c1cccc(NC(=O)c2cnn(C)c2)c1 | -1.96
O=C(Nc1cccc(N2CCOCC2)c1)N[C@H](CO)c1ccccc1 | -8.1

Structure (SMILES) | cytotoxicity at 10 µM [%]
COc1ccccc1C(=O)NCCC(=O)Nc1c(C)nn(C)c1C | -9.49
COc1cc(C2(C(=O)N3CCN(CC(C)(C)O)CC3)CC2)ccc1C | -0.0264
CC(CS(C)(=O)=O)N(C(=O)c1ccc(Cl)s1)C1CC1 (centres undefined) | 1.51
CC(C)(C)c1cc(NC(=O)C2CCCO2)n(-c2ccccn2)n1 (centres undefined) | -1.26
N#Cc1ccc(CNC(=O)NC2CCN(CC(F)(F)F)C2)cc1 (centres undefined) | 7.06
Cc1ccn(-c2ccccc2NCc2cscn2)n1 | 13.2
CNc1nc(CNC(=O)Nc2cccc(COCCOC(C)C)c2)cs1 | 8.77
CCc1nccn1C1CCCN(C(=O)c2ccn(-c3ccccc3)n2)C1 (centres undefined) | 5.84
O=C(N1CCC(Oc2ccncc2)C1)C1(c2ccc(F)cc2)CC1 (centres undefined) | -8.55
Cc1nc(C2CCCN2Cc2cc(Cl)c3c(c2)OCCCO3)no1 (centres undefined) | 10.3
CS(=O)(=O)c1ccccc1NCc1ccc(Cn2ccnc2)cc1 | 1.67
CC(C)CS(=O)(=O)CC(=O)NC(C)(C)c1cccc(F)c1 | -1.12
CN(c1ncnc2ccccc12)C1CCCN(c2cccnn2)C1 (centres undefined) | 19.5
CCCc1noc(CCC(=O)Nc2cc(C(F)(F)F)c[nH]c2=O)n1 | -7.21
Cc1cnn(C2CN(CC(=O)N(C)Cc3cccs3)C2)c1 | -16.1
CN(Cc1ccc([S+](C)[O-])cc1)c1ccc(C(F)(F)F)cn1 (centres undefined) | -1.32
Cc1cc(=O)[nH]cc1C(=O)N1Cc2ccccc2N(C)CC1C (centres undefined) | 0.305
Cc1ccc(CNC(c2ccc(F)cc2)c2nccn2C)o1 (centres undefined) | 0.841
Cc1cc(C)cc(NC(=O)N(CCC#N)CCCN(C)C)c1 | -49.3
Cc1ccc(OCCC(=O)N(C)CC(=O)Nc2cc(C)on2)c(C)c1 | -16.9
CCc1c(C)nc2ccccc2c1N1CCC(C(=O)NC)CC1 | 3.85
CC(=O)NC1CCCN(C(=O)Nc2nnc(C(C)C)s2)C1 (centres undefined) | 12.6

Structure (SMILES) | cytotoxicity at 10 µM [%]
Cc1cc(C(=O)NS(C)(=O)=O)ccc1I | 6.85
O=C(NC[C@@H]1C[C@@H]2CN(C(=O)CO)C[C@H]2O1)c1ccsc1 | -96.5
Cn1cc(CN2C[C@H]3CCC[C@@]3(COc3cccnc3)C2)cn1 | -107
CCN(CC)c1ncnc2c1CCN(c1ccc(C)nn1)CC2 | -108
Cn1cccc1C(=O)N1CCn2cc(CN3CCCC3)nc2C1 | -72.3
N#Cc1ccc(C(=O)N2CCn3cc(CN4CCCCC4)nc3C2)cc1 | -84.7
CCN(C)c1ncnc2c1CCN(C(=O)c1cccn1C)CC2 | -67.8
CN(C)CCCN(C)C1CCN(c2cccc(-c3cscn3)c2)CC1 | -5
Cc1nc(C(C)Nc2nc3c(s2)c(C)nn3C)n[nH]1 (centres undefined) | 10.2
NCCO[C@H]1C[C@@H](O)C12CCN(Cc1c(F)cccc1F)CC2 | -20
CCCc1cnc(C)nc1N1CCC(Cc2cccc(C(N)=O)c2)C1 (centres undefined) | 3.52
O=C(NCCC1=CCCCC1)c1cc(-c2ccc(O)cc2)n[nH]1 | 38.8
CCC[C@H]1CN(S(=O)(=O)c2ccc(CC)s2)C[C@@H]1N | 4.69
CC(NC(=O)C1CCCC1)c1nncn1C(C)C (centres undefined) | 6.89
COc1cc(C(=O)N2CCC3(CC2)Nc2ccccc2NC3=O)ccn1 | 0.701
CNC(=O)CC1COCCN1C(=O)C1(c2ccc(Cl)cc2)CCC1 (centres undefined) | 5.33
CCn1c(C2CCNCC2)nn(Cc2ccc(C(=O)NC)o2)c1=O | 6.8
CC(=O)c1cccc(CN2CC(Oc3ccccc3C)C2)c1 | -4.16
CN(Cc1c[nH]nc1-c1ccc(F)cc1F)Cc1nccn1C | 2.5
CC(C)Cc1cc(CNC(=O)c2cccc3c2OCC3)no1 | -47.9
CCc1cc(NC2CCS(=O)(=O)C2)nc(N2CCCCC2)n1 (centres undefined) | -3.15
Cc1ccc(C(=O)N2CCCn3nc(CCC(=O)O)cc3C2)cc1Cl | -3.49

Structure (SMILES) | cytotoxicity at 10 µM [%]
COCCN(C)Cc1nc(-c2cccc(F)c2F)oc1C | 2.56
Cc1ccc(C(=O)N[C@H]2CN(CCO)C[C@@H]2C2CC2)cc1Cl | 6.93
O[C@H]1[C@H](NCCSc2ccccn2)c2ccccc2C12CCNCC2 | -13.4
CC(=O)N[C@@H]1Cc2ccccc2[C@H]1Nc1nnc(C2CC2)o1 | -47.1
O=C(CCCn1nnc(-c2ccc(F)cc2)n1)N1CCOCC(CO)C1 (centres undefined) | 16.2
Cc1cc(C(=O)N2CCN(Cc3ccco3)C(CCO)C2)cc(=O)[nH]1 (centres undefined) | -1.5
COc1ccc(-n2nc(C3CC3)nc2CCn2cnnn2)cc1 | -2.88
COC(=O)[C@H](CSC)Nc1nc(C2CCCC2)nc2c1cnn2C | -52.6
Cc1ccc(CS(=O)(=O)NCc2ccco2)cc1 | -2.11
O=S(=O)(Cc1ccc(F)cc1)NCc1ccco1 | 14.1
CCc1nccn1C1CCCN(C(=O)c2ccc3c(c2)OCCO3)C1 (centres undefined) | -11.8
CC(C)CC(=O)Nc1cccc(CNCc2cccs2)c1 | 0.25
CC1CCN(CCCNC(=O)NC(C)c2nncn2C)CC1 (centres undefined) | -11.6
CCOc1ncccc1CNC(=O)NC1CCOc2ccccc21 (centres undefined) | -9.65
CCn1ccnc1CN1CCN(CC(=O)NC(C2CC2)C2CC2)CC1 | -19.4
COc1ccc(C(=O)N2CCCC(n3nc(C)nc3C)C2)c(OC)c1 (centres undefined) | -18.2
CC(C)c1n[nH]c(C2CN(C(=O)c3cc4c(s3)CCC4)CCO2)n1 (centres undefined) | -11
COc1ccc(C)cc1C(=O)NC(CC(=O)O)c1cccs1 (centres undefined) | -16.3
O=C(NCC(F)(F)F)C1CSCN1S(=O)(=O)c1ccccc1F (centres undefined) | -16.3
CCc1cnc(CN(C)C2CCN(CCn3cc(C#N)cn3)C2)o1 (centres undefined) | -8.99
Cc1ccc(C(C)N(C)Cc2nc3c(cnn3C)c(=O)[nH]2)cc1 (centres undefined) | -3.91
CN(Cc1ccccc1)C(=O)c1nc(S(C)(=O)=O)n2ccccc12 | -7.36

Structure (SMILES) | cytotoxicity at 10 µM [%]
CC(C)CC(CNC(=O)NCc1cc[nH]n1)N1CCOCC1 (centres undefined) | -12.6
CS(=O)(=O)c1ccccc1C(=O)NCCCN1CCc2ccccc2C1 | 1.01
Cc1ccc(-c2nc(CN3CCN(S(=O)(=O)N(C)C)CC3)cs2)o1 | 6.81
Cc1cc(C)n(CC2CCCN2C(=O)c2ccc3c(c2)OCO3)n1 (centres undefined) | -9.31
CC(NCc1cnc(N2CCOCC2)nc1)c1ccc(Cl)s1 (centres undefined) | -4.9
CN1CCN(C(=O)[C@H]2CC[C@@H]3[C@@H](CCN3Cc3ccsc3)O2)CC1 | 1.07
CCCN1CCC(c2nc3ccc(NCc4cccnc4)cn3n2)CC1 | -121
CC(CCc1ccccc1)NC(=O)CNCCCN(C)C (centres undefined) | -3.83
Cn1cc(CN2C[C@@H]3COC[C@]3(CNC(=O)c3ccco3)C2)cn1 | -73.1
Fc1cnc(N2CC3(CCN(Cc4ccsc4)C3)C2)nc1 | -84.4
CN(Cc1ccncc1)C1COC2(CCN(Cc3ccccn3)CC2)C1 (centres undefined) | -103
COCC(=O)N1CCOC2(CCCN(c3cnccn3)C2)C1 (centres undefined) | 7.83
Cc1ccc(C(=O)N2CCC3(CC2)CCN(Cc2ccccn2)C3=O)o1 | 2.49
O=S(=O)(N1CCCC1)N1CC[C@H](c2ccccc2)[C@H]2NCCCC[C@H]21 | -25.1
COc1ccc(OCCc2sc(C3(O)CCCNCC3)nc2C)cc1 (centres undefined) | -14.9
CS(=O)(=O)NCc1cc(=O)n2c(n1)CN(Cc1ccco1)CCC2 | 7.25
Cc1cccc(N2CC3(CCN(Cc4nccn4C)C3)CC2=O)c1 (centres undefined) | -78.6
O=C(c1c[nH]cn1)N1CCC(F)(F)C2(CCN(c3cnccn3)C2)C1 (centres undefined) | 8.19
COCCN1CCC2(COCc3cnc(N4CCOCC4)nc32)C1 (centres undefined) | 11.6
O=C(NCCc1cccs1)[C@]12COC[C@H]1CN(c1ncccn1)C2 | -109
Cc1nc(COCc2cnc3n2CCN(C)C3C)cs1 (centres undefined) | 6.01
